According to ChEMBL document CHEMBL4138242, “Synthesis and antibacterial evaluation of novel cationic chalcone derivatives possessing broad spectrum antibacterial activity” (Eur J Med Chem, 2018):
Activity calls are given as the source filed them.

Experiments:
Staphylococcus aureus [1] = assay: Antibacterial activity against methicillin-resistant Staphylococcus aureus clinical isolate 0831010 after 16 to 20 hrs by broth microdilution method; format: functional
Summary of the method: (§1)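 CLSI broth microdilution in Mueller-Hinton broth. A 4-6 h culture was diluted to about 10⁶ CFU/mL and mixed 1:1 with compound dilutions prepared at 256 to 0.5 µg/mL from aqueous stocks. Plates were incubated at 37 °C for 16-20 h and read visually for MIC. Each concentration was run in duplicate, and the experiment was repeated at least twice. Vancomycin and meropenem were comparators.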

Escherichia coli [2] = assay: Antibacterial activity against Escherichia coli ATCC 25922 at sub MIC after 20 passages; format: functional, organism-based
Summary of the method: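 The MIC was first measured by broth microdilution. Cells grown at MIC/2 were then carried into a fresh MIC assay after each 24 h, repeated over 20 serial passages. Norfloxacin (S. aureus) and colistin (E. coli) served as control antibiotics. Resistance was defined as a >4-fold rise over the original MIC.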

Staphylococcus aureus [3] = assay: Disruption of 24 hrs cultured Staphylococcus aureus ATCC 29213 biofilm assessed as decrease in cell viability in biofilm after 24 hrs by crystal violet staining-based assay; format: functional, organism-based
Escherichia coli [4] = assay: Antibacterial activity against drug-resistant NDM1 producing Escherichia coli clinical isolate CF-15-61 after 16 to 20 hrs by broth microdilution method; format: functional; summary of the method: as §1
Staphylococcus aureus [5] = assay: Disruption of 24 hrs cultured Staphylococcus aureus ATCC 29213 biofilm assessed as cell viability in biofilm at 64 ug/ml after 24 hrs by crystal violet staining-based assay (reference value: 15.96 log10CFU/ml); format: functional
Escherichia coli [6] = assay: Antibacterial activity against drug-resistant NDM1 producing Escherichia coli clinical isolate Ecl-14-58 after 16 to 20 hrs by broth microdilution method; format: functional; summary of the method: as §1
[7] = Hemolytic activity in sheep RBC after 1 hr; format: ADME, cell-based, Ovis aries, Erythrocyte; conditions: sheep red blood cells (erythrocytes)
Summary of the method: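 Sheep red blood cells (150 µL suspension) mixed with 50 µL of compound dilutions (5120-10 µg/mL), 1 h at 37 °C, then centrifuged. Supernatant read at 540 nm. Percent hemolysis calculated relative to RBC-only control (0%) and 0.1% Triton X-100 (100%).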

Salmonella enterica = assay: Antibacterial activity against Salmonella enterica ATCC 13076 after 16 to 20 hrs by broth microdilution method; format: functional
Summary of the method: (§2)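 Broth microdilution per CLSI. Bacteria grown 4-6 h (about 10⁸ CFU/mL), then diluted to about 10⁶ CFU/mL. Medium: Mueller-Hinton broth, except Luria-Bertani broth for E. coli. Compounds in sterile water, twofold series 256-0.5 µg/mL, mixed 1:1 with inoculum, 37 °C for 16-20 h. MIC is the lowest concentration without visible growth. Duplicate wells; experiment repeated at least twice.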

Klebsiella pneumoniae [8] = assay: Antibacterial activity against drug-resistant carbapenemase producing Klebsiella pneumoniae clinical isolate KP-14-4 after 16 to 20 hrs by broth microdilution method; format: functional; summary of the method: as §1
Staphylococcus aureus [9] = assay: Bactericidal activity against methicillin-resistant Staphylococcus aureus in presence of 50% sheep blood after 20 to 24 hrs; format: functional; conditions: read-out: MBC99.9
Summary of the method: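 MRSA at 10⁵ CFU/mL in 50% MHB plus 50% sheep serum, plasma or defibrinated blood; serum and plasma were obtained by centrifugation at 3,500 rpm for 10 min. Aqueous dilutions prepared at 512-4 µg/mL were added 1:3 to the suspension and incubated for 20-24 h at 37 °C. Well contents (20 µL) were plated on MHA for 20-24 h, and MBC was the concentration giving no colonies.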

Escherichia coli [10] = assay: Antibacterial activity against drug-resistant NDM1 producing Escherichia coli clinical isolate Ecl-14-56 after 16 to 20 hrs by broth microdilution method; format: functional; summary of the method: as §1
Enterococcus faecalis = assay: Antibacterial activity against Enterococcus faecalis ATCC 29212 after 16 to 20 hrs by broth microdilution method; format: functional; summary of the method: as §2
Escherichia coli [11] = assay: Antibacterial activity against drug-resistant NDM1 producing Escherichia coli clinical isolate SM-15-84 after 16 to 20 hrs by broth microdilution method; format: functional; summary of the method: as §1
Escherichia coli [12] = assay: Induction of cytoplasmic membrane depolarization in Escherichia coli ATCC 25922 at 10 to 20 ug/ml measured every 2 mins for 12 mins by DiSC35 dye-based fluorescence assay; format: functional, organism-based
Summary of the method: (§3)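 Mid-log cells (~10⁸ CFU/mL) were suspended in PBS (S. aureus) or HEPES/glucose/KCl with EDTA (E. coli). They were preloaded with DiSC3(5) for 30 min (S. aureus) or 40 min (E. coli), and baseline fluorescence was read for 8 min. Compound was added to 20 µg/mL final, and fluorescence (ex 622/em 670 nm) was read every 2 min for 12 min. Water served as control.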

Staphylococcus aureus [13] = assay: Disruption of 24 hrs cultured Staphylococcus aureus ATCC 29213 biofilm assessed as cell viability in biofilm at 128 ug/ml after 24 hrs by crystal violet staining-based assay (reference value: 15.96 log10CFU/ml); format: functional
Staphylococcus aureus [14] = assay: Induction of inner membrane permeabilization in Staphylococcus aureus ATCC 29213 at 10 to 20 ug/ml measured every 2 mins for 12 mins by propidium iodide staining-based fluorescence assay; format: functional, organism-based
Summary of the method: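 Mid-log cells (~10⁸ CFU/mL) were suspended in PBS (S. aureus) or HEPES/glucose/KCl (E. coli). They were preincubated with propidium iodide for 30 min (S. aureus) or 40 min (E. coli), and baseline fluorescence was read for 8 min. Compound was added to 20 µg/mL final, and fluorescence (ex 535/em 617 nm) was read every 2 min for 12 min.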

Staphylococcus aureus [15] = assay: Bactericidal activity against Staphylococcus aureus ATCC 29213 after 20 to 24 hrs; format: functional; conditions: read-out: MBC99.9
Summary of the method: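 MBC: wells showing little or no turbidity in the broth microdilution MIC assay were plated (20 µL) on agar and incubated 20-24 h at 37 °C. MBC is the lowest concentration giving no colonies.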

Staphylococcus aureus [16] = assay: Disruption of 24 hrs cultured Staphylococcus aureus ATCC 29213 biofilm assessed as cell viability in biofilm at 8 ug/ml after 24 hrs by crystal violet staining-based assay (reference value: 15.96 log10CFU/ml); format: functional
Escherichia coli [17] = assay: Antibacterial activity against drug-resistant NDM1 producing Escherichia coli clinical isolate CF-13-61 after 16 to 20 hrs by broth microdilution method; format: functional; summary of the method: as §1
Escherichia coli [18] = assay: Antibacterial activity against drug-resistant NDM1 producing Escherichia coli clinical isolate EA-14-61 after 16 to 20 hrs by broth microdilution method; format: functional; summary of the method: as §1
Staphylococcus aureus [19] = assay: Antibacterial activity against Staphylococcus aureus ATCC 29213 after 16 to 20 hrs by broth microdilution method; format: functional; summary of the method: as §2
Staphylococcus aureus [20] = assay: Bactericidal activity against Staphylococcus aureus ATCC 29213 preincubated with 50% sheep plasma at 512 ug/ml for 3 to 6 hrs followed by compound serial dilution and subsequent bacterial inoculation measured after 20 to 24 hrs; format: functional; conditions: read-out: MBC99.9
Summary of the method: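 Compound at 512 µg/mL in 50% water/50% sheep plasma, preincubated at 37 °C for 0, 3 or 6 h. Then serially diluted (256-4 µg/mL) and combined 50:150 µL with S. aureus at 10⁵ CFU/mL, 37 °C for 20-24 h. MBC determined by plating; three parallel samples.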

Klebsiella pneumoniae [21] = assay: Antibacterial activity against drug-resistant carbapenemase producing Klebsiella pneumoniae clinical isolate KP-14-1 after 16 to 20 hrs by broth microdilution method; format: functional; summary of the method: as §1
Staphylococcus aureus [22] = assay: Induction of cytoplasmic membrane depolarization in Staphylococcus aureus ATCC 29213 at 10 to 20 ug/ml measured every 2 mins for 12 mins by DiSC35 dye-based fluorescence assay; format: functional, organism-based; summary of the method: as §3

Question: For `CCCCCCCC[N+](C)(C)CC(=O)Nc1ccc(C(=O)/C=C/c2ccccc2F)cc1.[Cl-]`, which MIC (Staphylococcus aureus [1]) is on record?
Answer: 0.5 µg/mL

Question: What about the Activity (Escherichia coli [2]) of the same compound?
Answer: Active

Question: What about the Activity (Staphylococcus aureus [3]) of the same compound?
Answer: Dose-dependent effect

Question: And the MIC (Escherichia coli [4])?
Answer: 4 µg/mL

Question: And the Activity (Staphylococcus aureus [5])?
Answer: 9.41 log10CFU/ml

Question: What about the MIC (Escherichia coli [6]) of the same compound?
Answer: 4 µg/mL

Question: What about the HC50 at 1 h [7] of the same compound?
Answer: 137 µg/mL

Question: And the MIC (Salmonella enterica)?
Answer: 4 µg/mL

Question: What about the MIC (Klebsiella pneumoniae [8]) of the same compound?
Answer: 4 µg/mL

Question: And the MBC (Staphylococcus aureus [9])?
Answer: 128 µg/mL

Question: What about the MIC (Escherichia coli [10]) of the same compound?
Answer: 4 µg/mL

Question: What about the MIC (Enterococcus faecalis) of the same compound?
Answer: 1 µg/mL

Question: And the MIC (Escherichia coli [11])?
Answer: 16 µg/mL

Question: And the Activity (Escherichia coli [12])?
Answer: Active

Question: What about the Activity (Staphylococcus aureus [13]) of the same compound?
Answer: 8.95 log10CFU/ml

Question: And the Activity (Staphylococcus aureus [14])?
Answer: Active

Question: What about the MBC (Staphylococcus aureus [15]) of the same compound?
Answer: 8 µg/mL

Question: And the Activity (Staphylococcus aureus [16])?
Answer: 11.696 log10CFU/ml

Question: And the MIC (Escherichia coli [17])?
Answer: 4 µg/mL

Question: And the MIC (Escherichia coli [18])?
Answer: 4 µg/mL

Question: What about the MIC (Staphylococcus aureus [19]) of the same compound?
Answer: 0.5 µg/mL

Question: And the MBC (Staphylococcus aureus [20])?
Answer: 16 µg/mL

Question: And the MIC (Klebsiella pneumoniae [21])?
Answer: 8 µg/mL

Question: What about the Activity (Staphylococcus aureus [22]) of the same compound?
Answer: Active
